Experimental data published in ChEMBL document CHEMBL5724801, “EUbOPEN Chemogenomics Library - Multiplex” (2024).
Several values for one entry are separate records, joined by “and”; a condition that tells them apart may be missing. Identical values can stand only once.

Test system: U2OS
Assay: Multiplex assay against U2OS
Format: toxicity, cell-based
Details: human
Method in brief: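 Cells stained live at seeding with Hoechst33342, BioTracker Green Microtubule Cytoskeleton Dye, MitoTracker Red and Annexin V Alexa Fluor 680 were imaged on a CQ1 microscope at 37°C and 5% CO2 after compound addition. Their classification by CellPathfinder machine-learning gating ran from Hoechst high-intensity objects versus normal cells, to healthy, pyknosed or fragmented nuclei among normal cells, to mitotic or apoptotic among pyknosed cells. Tubulin, mitochondrial-mass and membrane-permeability phenotypes are per cents of healthy-nucleus cells.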

[1] = 12 h, 1 µM, compound concentration 1 uM
[2] = 12 h, 10 µM, compound concentration 10 uM
[3] = 24 h, 1 µM, compound concentration 1 uM
[4] = 24 h, 10 µM, compound concentration 10 uM
[5] = 48 h, 1 µM, compound concentration 1 uM
[6] = 48 h, 10 µM, compound concentration 10 uM

Cn1ncnc1COc1nn2c(-c3cc(F)ccc3F)nnc2cc1C(C)(C)C
Population Apoptotic (%) [1]: 55.26% and 53.85% | Population Fragmented Nuclei (%) [1]: 0.89% and 4.24% | Population Healthy Nuclei (%) [1]: 90.6% and 80% | Population Hoechst High Intensity Objects (%) [1]: 0% | Population Mitochondria Different-Phenotype (%) [1]: 0% and 7.58% | Population Mitotic Cells (%) [1]: 44.74% and 46.15% | Population Normal (%) [1]: 100% | Population Pyknosed Nuclei (%) [1]: 8.5% and 15.76% | Population Tubulin-Different-Phenotype (%) [1]: 1.23% and 0.76% | Total Cell Count [1]: 447 and 165 | Population Apoptotic (%) [2]: 36.84% and 41.18% | Population Fragmented Nuclei (%) [2]: 1.2% and 0.65% | Population Healthy Nuclei (%) [2]: 87.43% and 88.24% | Population Hoechst High Intensity Objects (%) [2]: 0% | Population Mitotic Cells (%) [2]: 63.16% and 58.82% | Population Normal (%) [2]: 100% | Population Pyknosed Nuclei (%) [2]: 11.38% and 11.11% | Population Tubulin-Different-Phenotype (%) [2]: 1.71% and 1.48% | Total Cell Count [2]: 334 and 153 | Population Apoptotic (%) [3]: 33.9% and 52.63% | Population Fragmented Nuclei (%) [3]: 0.96% and 3.02% | Population Healthy Nuclei (%) [3]: 89.63% and 77.89% | Population Hoechst High Intensity Objects (%) [3]: 0% | Population Mitochondria Different-Phenotype (%) [3]: 0% and 7.74% | Population Mitotic Cells (%) [3]: 66.1% and 47.37% | Population Normal (%) [3]: 100% | Population Pyknosed Nuclei (%) [3]: 9.41% and 19.1% | Population Tubulin-Different-Phenotype (%) [3]: 0.53% and 0.65% | Population Apoptotic (%) [4]: 30.77% and 47.83% | Population Fragmented Nuclei (%) [4]: 1.81% and 3.66% | Population Healthy Nuclei (%) [4]: 86.39% and 84.29% | Population Hoechst High Intensity Objects (%) [4]: 0% and 0.52% | Population Mitochondria Different-Phenotype (%) [4]: 0% and 3.73% | Population Mitotic Cells (%) [4]: 69.23% and 52.17% | Population Normal (%) [4]: 100% and 99.48% | Population Pyknosed Nuclei (%) [4]: 11.79% and 12.04% | Population Tubulin-Different-Phenotype (%) [4]: 2.62% and 1.24% | Total Cell Count [4]: 441 and 192 | Population Apoptotic (%) [5]: 43.96% and 63.41% | Population Fragmented Nuclei (%) [5]: 3.06% and 2.48% | Population Healthy Nuclei (%) [5]: 88.51% and 84.83% | Population Hoechst High Intensity Objects (%) [5]: 0% and 0.31% | Population Mitochondria Different-Phenotype (%) [5]: 0% and 6.93% | Population Mitotic Cells (%) [5]: 56.04% and 36.59% | Population Normal (%) [5]: 100% and 99.69% | Population Pyknosed Nuclei (%) [5]: 8.43% and 12.69% | Population Tubulin-Different-Phenotype (%) [5]: 1.05% and 0.73% | Population Apoptotic (%) [6]: 56.04% and 51.22% | Population Fragmented Nuclei (%) [6]: 2.31% and 1.96% | Population Healthy Nuclei (%) [6]: 87.15% and 84.64% | Population Hoechst High Intensity Objects (%) [6]: 0% | Population Mitochondria Different-Phenotype (%) [6]: 0.13% and 5.41% | Population Mitotic Cells (%) [6]: 43.96% and 48.78% | Population Normal (%) [6]: 100% | Population Pyknosed Nuclei (%) [6]: 10.53% and 13.4% | Population Tubulin-Different-Phenotype (%) [6]: 1.86% and 1.54% | Total Cell Count [6]: 864 and 306

C=CC(=O)Nc1cc(Nc2nccc(-n3cc(CN(C)C)c(-c4ccccc4)n3)n2)c(OC)cc1N1CCOCC1 [LAZERTINIB]
Population Apoptotic (%) [1]: 37.5% and 46.67% | Population Fragmented Nuclei (%) [1]: 2.41% and 2.92% | Population Healthy Nuclei (%) [1]: 85.54% and 75.18% | Population Hoechst High Intensity Objects (%) [1]: 0% | Population Membrane Permeable-Phenotype (%) [1]: 40.14% and 54.37% | Population Mitotic Cells (%) [1]: 62.5% and 53.33% | Population Normal (%) [1]: 100% | Population Pyknosed Nuclei (%) [1]: 12.05% and 21.9% | Population Tubulin-Different-Phenotype (%) [1]: 55.63% and 64.08% | Total Cell Count [1]: 332 and 137 | Population Apoptotic (%) [2]: 49.07% and 38.89% | Population Fragmented Nuclei (%) [2]: 3.84% and 4.81% | Population Healthy Nuclei (%) [2]: 68.54% and 60.58% | Population Hoechst High Intensity Objects (%) [2]: 0% | Population Membrane Permeable-Phenotype (%) [2]: 48.88% and 50.79% | Population Mitotic Cells (%) [2]: 50.93% and 61.11% | Population Normal (%) [2]: 100% | Population Pyknosed Nuclei (%) [2]: 27.62% and 34.62% | Population Tubulin-Different-Phenotype (%) [2]: 97.39% and 85.71% | Population Apoptotic (%) [3]: 29.69% and 52.94% | Population Fragmented Nuclei (%) [3]: 2.35% and 3.45% | Population Healthy Nuclei (%) [3]: 80.94% and 73.1% | Population Hoechst High Intensity Objects (%) [3]: 0% | Population Membrane Permeable-Phenotype (%) [3]: 20% and 30.19% | Population Mitotic Cells (%) [3]: 70.31% and 47.06% | Population Normal (%) [3]: 100% | Population Pyknosed Nuclei (%) [3]: 16.71% and 23.45% | Population Tubulin-Different-Phenotype (%) [3]: 32.58% and 42.45% | Total Cell Count [3]: 383 and 145 | Population Apoptotic (%) [4]: 55.04% and 53.66% | Population Fragmented Nuclei (%) [4]: 3.46% and 5.83% | Population Healthy Nuclei (%) [4]: 64.69% and 54.37% | Population Hoechst High Intensity Objects (%) [4]: 0.25% and 0% | Population Membrane Permeable-Phenotype (%) [4]: 39.69% and 35.71% | Population Mitotic Cells (%) [4]: 44.96% and 46.34% | Population Normal (%) [4]: 99.75% and 100% | Population Pyknosed Nuclei (%) [4]: 31.85% and 39.81% | Population Tubulin-Different-Phenotype (%) [4]: 93.51% and 87.5% | Population Apoptotic (%) [5]: 61.96% and 68.33% | Population Fragmented Nuclei (%) [5]: 3% and 6.88% | Population Healthy Nuclei (%) [5]: 79.78% and 55.62% | Population Hoechst High Intensity Objects (%) [5]: 0% | Population Mitotic Cells (%) [5]: 38.04% and 31.67% | Population Normal (%) [5]: 100% | Population Pyknosed Nuclei (%) [5]: 17.23% and 37.5% | Population Tubulin-Different-Phenotype (%) [5]: 15.02% and 28.09% | Population Apoptotic (%) [6]: 64.5% and 69.23% | Population Fragmented Nuclei (%) [6]: 5.97% and 5.31% | Population Healthy Nuclei (%) [6]: 59.26% and 60.18% | Population Hoechst High Intensity Objects (%) [6]: 0% | Population Membrane Permeable-Phenotype (%) [6]: 31.6% and 30.88% | Population Mitotic Cells (%) [6]: 35.5% and 30.77% | Population Normal (%) [6]: 100% | Population Pyknosed Nuclei (%) [6]: 34.77% and 34.51% | Population Tubulin-Different-Phenotype (%) [6]: 77.43% and 79.41%
